Measurements reported in ChEMBL document CHEMBL4138128, “Structural design, synthesis and pharmacological evaluation of thiazoles against Trypanosoma cruzi” (Eur J Med Chem, 2017).
Calls of active or inactive are those of the source. No cut-off for these calls is given here.

How the values were obtained:
Trypanosoma cruzi [1] = experiment: Antitrypanosomal activity against bloodstream trypomastigote stage of Trypanosoma cruzi Y infected in monkey LLC-MK2 cells assessed as reduction in parasite motility measured after 24 hrs by neubauer chamber method; assay type: functional, organism-based; conditions: LLC-MK2, 24 h
Outline: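 Y strain trypomastigotes from LLC-MK2 supernatants, 4x10^5/well, incubated 24 h at 37°C, 5% CO2 with five concentrations; viable parasites counted by motility in Neubauer chamber. Inhibition versus untreated cultures; IC50 by non-linear regression; benznidazole reference.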

[2] = Cytotoxicity against mouse J774 cells assessed as reduction in cell viability after 72 hrs by alamar blue assay; assay type: cell-based
Outline: (§1)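 H9c2 or J774 cells (1 x 10^4/well) in DMEM/10% FBS preincubated 24 h, then exposed 72 h to six concentrations (0.41 to 100 µM) in triplicate, DMSO under 1%. Viability by AlamarBlue, read after 6 h at 570/600 nm; CC50 from three independent experiments; gentian violet positive control.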

[3] = Cytotoxicity against rat H9c2 cells assessed as reduction in cell viability after 72 hrs by alamar blue assay; assay type: cell-based; outline: as §1
Trypanosoma cruzi [4] = experiment: Antitrypanosomal activity against bloodstream trypomastigote stage of Trypanosoma cruzi Y infected in Balb/c mouse macrophages assessed as reduction in number of infected cells at 0.5 uM measured after 3 days by hoeschst staining based confocal microscopic method; assay type: functional, organism-based; conditions: 5 uM, in the assay text read “at 5 uM” for “at 0.5 uM”
Outline: (§2)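 BALB/c peritoneal macrophages (5x10^4/well) in DMEM/10% FBS, infected with trypomastigotes (10:1) for 2 h, washed, held 24 h, then treated 72 h (test at 8, 2, 0.5 µM; benznidazole 5 µM control). Formaldehyde-fixed, Hoechst-stained, imaged by confocal high-content microscopy for infected cells and amastigotes per 100 cells; six determinations; ANOVA with Bonferroni.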

Trypanosoma cruzi [5] = experiment: Antitrypanosomal activity against bloodstream trypomastigote stage of Trypanosoma cruzi Y infected in Balb/c mouse macrophages assessed as reduction in number of intracellular amastigotes at 0.5 uM measured after 3 days by hoeschst staining based confocal microscopic method; assay type: functional, organism-based; conditions: 5 uM, in the assay text read “at 5 uM” for “at 0.5 uM”; outline: as §2
Trypanosoma cruzi [6] = experiment: (§3) Antitrypanosomal activity against bloodstream trypomastigote stage of Trypanosoma cruzi Y infected in Balb/c mouse assessed as reduction in blood parasitaemia at 100 mg/kg, po qd administered for 5 consecutive days starting from day 5 post infection measured on day 8 post infection relative to control; assay type: functional; design: scale not given: the % may be the effect or the level left
Outline: (§4)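 Female BALB/c mice (18-22 g, 6-8 weeks) infected i.p. with 10^4 Y strain bloodstream trypomastigotes in saline; six per group. From day 5, oral dosing once daily for 5 days; vehicle saline with 20% DMSO. Parasitaemia counted as motile parasites in 5 µL tail-vein blood; reduction = (vehicle mean − treated mean)/vehicle mean × 100. Mortality followed to 30 days post-treatment.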

Trypanosoma cruzi [7] = experiment: as §3, with “12” for “8”; assay type: functional; design: scale not given: the % may be the effect or the level left; outline: as §4
Trypanosoma cruzi [8] = experiment: Antitrypanosomal activity against bloodstream trypomastigote stage of Trypanosoma cruzi Y infected in Balb/c mouse assessed as protection against mouse mortality at 100 mg/kg, po qd administered for 5 consecutive days starting from day 5 post infection measured up to 30 days post treatment; assay type: functional, organism-based; outline: as §4
Mus musculus = experiment: Toxicity in Balb/c mouse infected with Trypanosoma cruzi Y trypomastigotes assessed as behavioral alteration at 100 mg/kg, po qd administered for 5 consecutive days starting from day 5 post infection; assay type: organism-based; conditions: in vivo; outline: as §4

Question: Which results are given for O=C(Cn1ccnc1[N+](=O)[O-])NCc1ccccc1 [BENZNIDAZOLE]?
Answer: IC50 (Trypanosoma cruzi [1]): 10.6 µM; CC50 at 72 h [2]: > 50 µM; CC50 at 72 h [3]: > 50 µM; Activity (Trypanosoma cruzi [4]): Active; Activity (Trypanosoma cruzi [5]): Active; Activity (Trypanosoma cruzi [6]): >99%; Activity (Trypanosoma cruzi [7]): >99%; Activity (Trypanosoma cruzi [8]): Active; Activity (Mus musculus): Non-Toxic
